Where two headings read alike, the source gives them in different places. No end group written: not given here.

Assay [1] has as its target T1, recombinant human HSP72 (Homo sapiens, UniProt P0DMV8). As to the kind of experiment: BIAcore SPR kinetic analysis of peptide binding to immobilized HSP72. The conditions noted are these: pH 7.4, read-out: ka (on rate). A digest of the protocol:
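Recombinant human HSP72 dialysed into 10 mM sodium acetate pH 5.0 and covalently coupled to a CM5 chip at about 10,000 RU. Peptides were dissolved in running buffer (HBS-P pH 7.4, 2.5 mM Mg acetate, 2.5 mM ATP) and injected at 25 to 200 μM. Sensorgrams were reference-channel subtracted without regeneration, then globally fitted to a 1:1 Langmuir model and judged by Chi2 and residuals.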

The target in assay [2] is T1, recombinant human HSP72. As to the kind of experiment: BIAcore SPR peptide binding to high-density immobilized HSP72. Conditions: for binding to HSP72 (sensorgram pattern): 1 mM peptide, high HSP72 immobilization density (20,000 RU), data not shown, see reference [15]. (In general: In SPR one partner is held on a chip, and binding of the other changes the refractive index at the surface.)

The test system of assay [3] is MV RNP (parent Ed-MV and 4D variant). Format: cell-based, measles virus. The conditions noted are these: recombinant virus with 4D-substituted motif; unpublished data.
Assay [4] concerns MV transcription and genomic replication. The conditions noted are these: ref [15], cited from earlier work.
Assay [5] has as its system viral RNP transcriptional activity. Conditions: ATP-dependent association with CDV and MV RNP; ref [10]-[13]; cited from earlier work.
The test system of assay [6] is CDV transcription and genome replication. Put plainly: CDV viral transcription and genome replication, HSP72 responsiveness. Format: cell-based, canine distemper virus (Onderstepoort strain). The conditions noted are these: Onderstepoort CDV N protein (YSDKELL); unpublished observation.
The subject of assay [7] is IgG. As to the kind of experiment: BIAcore SPR peptide binding to irrelevant ligand. Conditions: irrelevant ligand IgG immobilized; data not shown, see reference [15].
The test system of assay [8] is MV RNP-HSP72 interaction. Put plainly: Peptide competitive inhibition of MV RNP-HSP72 interaction. Type of assay: binding, human HSP72; measles virus RNP.

T1 sequence (P0DMV8 whole entry): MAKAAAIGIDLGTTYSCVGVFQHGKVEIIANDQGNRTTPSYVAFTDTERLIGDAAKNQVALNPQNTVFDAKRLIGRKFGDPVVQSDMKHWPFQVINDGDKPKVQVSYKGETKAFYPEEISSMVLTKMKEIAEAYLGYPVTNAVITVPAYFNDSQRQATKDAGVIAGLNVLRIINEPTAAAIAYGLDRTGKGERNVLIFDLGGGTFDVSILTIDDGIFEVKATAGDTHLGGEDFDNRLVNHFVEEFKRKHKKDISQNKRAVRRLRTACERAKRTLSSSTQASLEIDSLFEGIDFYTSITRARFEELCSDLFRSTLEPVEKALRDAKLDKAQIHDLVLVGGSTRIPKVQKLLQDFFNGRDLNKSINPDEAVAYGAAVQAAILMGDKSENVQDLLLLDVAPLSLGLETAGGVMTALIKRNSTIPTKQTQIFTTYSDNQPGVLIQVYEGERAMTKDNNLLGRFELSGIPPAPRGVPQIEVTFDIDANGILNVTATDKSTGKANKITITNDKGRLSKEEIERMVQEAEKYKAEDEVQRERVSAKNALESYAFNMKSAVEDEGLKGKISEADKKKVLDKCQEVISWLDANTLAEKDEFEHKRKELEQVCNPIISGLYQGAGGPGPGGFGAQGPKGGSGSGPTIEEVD

With `CC[C@H](C)[C@H](NC(=O)[C@@H]1CCCN1C(=O)[C@@H](NC(=O)[C@H](CC(=O)O)NC(=O)[C@@H](NC(=O)[C@@H](N)CC(=O)O)[C@@H](C)O)[C@@H](C)O)C(=O)N[C@H](C(=O)N[C@@H](Cc1ccc(O)cc1)C(=O)N[C@@H](CC(N)=O)C(=O)N[C@@H](CC(=O)O)C(=O)N[C@@H](CCCNC(=N)N)C(=O)N[C@@H](CC(N)=O)C(=O)N[C@@H](CC(C)C)C(=O)N[C@@H](CC(C)C)C(=O)N[C@@H](CC(=O)O)C(=O)O)C(C)C` [N, DTDTPIVYNDRNLLD], the kon in assay [1] came to 357 M⁻¹ s⁻¹. Also, the “dissociation rate from HSP72, faster in 2.5 mM than in 0.1 mM ATP” value in assay [2] (400 μM N peptide, 20,000 RU HSP72, HBS-P, 2.5 mM magnesium acetate) is 3 times.
Take “DTDTPIVYNDRDLLD [Peptide N4D, DTDTPIVYNDRDLLD]”: the kon in assay [1] worked out at 7 M⁻¹ s⁻¹.
Take “DTDTPIVYNDRDPLD [Peptide N3P4D, DTDTPIVYNDRDPLD]”: the kon in assay [1] turned out to be 14 M⁻¹ s⁻¹.
Turning to “HSP72: 72 kDa heat shock protein; major inducible member of the 70kDa family”, the “functional HSP72 responsiveness of 4D virus variant” value in assay [3] is “loss of functional HSP72 responsiveness”. The “stimulation of viral transcriptional activity (CAT reporter)” value in assay [4] (HSP72 added by transfection, wild type MV N) is 2-3 fold. In addition, the “response to HSP72 supplementation (CAT reporter)” value in assay [4] (N protein with C-terminal 3P4D substitutions) and in assay [4] (N protein with C-terminal 4D substitution) was “lack a response” throughout. For the same compound, in assay [5], the “effect of HSP72 association on RNP” value is “increased RNP transcriptional activity”. Further, the “HSP72 responsiveness in viral transcription and genome replication” value in assay [6] is “retains HSP72 responsiveness”.
Regarding STSRHKKLMFKTEGP [p53], the “signal over bulk shift on IgG” value in assay [7] was “signal over bulk shift was not observed”. For the same compound, the “binding to HSP72 (sensorgram pattern)” value in assay [2] was “progressive rise in signal observed over time”.
In the case of YGSLPQKAQRPQDEN [MBP], the “inhibition of RNP binding to HSP72” value in assay [8] (400 μM peptide, MV RNP representing 1 nM N protein, maximal sensorgram response) came out at 18%. Also, the “level of inhibition of RNP-HSP72 binding, comparison” value in assay [8] (400 mM (so in the source) MBP peptide vs 5 μM N peptide) is reported as “comparable to that using only 5 μM N peptide”. In addition, the “binding to HSP72 (sensorgram pattern)” value in assay [2] was “identical sensorgrams were obtained with 1 mM peptide solution and flow channels containing no ligand or flow channels containing either HSP72 or irrelevant protein (i.e., IgG) as ligand”.

These data come from paper PMC248471 (Biological Procedures Online, 2003).
